Assay results: PubChem BioAssay
Results filed as inconclusive are left out.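 The calls were made as follows, unless noted: active = cell viability at or below a set limit in both duplicate runs, the limit being the all-compound median minus 4 SD (cut at about 23% in these data, passing the limit was not always enough); inconclusive = no clear call, values can overlap the other calls; inactive = the rest.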

How the values were obtained:
[1] = OD615 S. cerevisiae growth inhibition, permissive medium, pilot counter-assay, permissive growth control for S. cerevisiae lifespan shortening project (AID 705;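 active = growth inhibition above 25% in both replicates, a cutoff set 3 SD above the mean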); settings: OD615, 24 h, at 10 µM, stronger effect = higher value
Summary of the method: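 Test system: Saccharomyces cerevisiae strain carrying genetically modified DeaD replicative-lifespan system; buffer or medium: SC raffinose/galactose permissive medium; dosing: one dose 10 µM, DMSO 0.25% final; times: 24 h exposure, 30 °C; measured by: OD at 615 nm; read-out basis: growth inhibition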

[2] = Restrictive medium S. cerevisiae growth inhibition, OD615, pilot screen of yeast lifespan reduction project, restrictive growth control (AID 706;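 active = growth inhibition above a set limit, 3 SD over mean compound inhibition, in both replicates, cut at about 43% in these data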;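 also: modified DeaD lifespan yeast strain shifted to restrictive glucose medium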); settings: OD615, 48 h, at 10 µM, stronger effect = higher value
Summary of the method: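 material = engineered S. cerevisiae DeaD strain | buffer or medium = glucose-based CSMM-D restrictive medium | dosing = one concentration, 10 µM final, 0.25% DMSO | schedule = 4 h pre-growth plus 48 h compound exposure, 30 °C | detection = OD615 absorbance reading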

[3] = viability gain of MRP-1-high H69AR cells under doxorubicin, pilot screen, MRP-1 activator project, CellTiter-Glo, duplicate (AID 807;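 active = viability increase at or above a cutoff of the median across tested compounds plus 3 SD, cut at about 8.5% in these data, passing the limit was not always enough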;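 also: compound pretreatment 18-22 h then 72 h combined with doxorubicin; 0% = doxorubicin alone and 100% = vehicle without doxorubicin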); settings: H69AR viability with doxorubicin, CellTiter-Glo luminescence; at 10 µM; stronger effect = higher value
[4] = growth suppression of beta-catenin knockout HCT116, pilot screen, human colon tumor cells (AID 823); settings: CellTiter-Glo, 60 h, at 10 µM, stronger effect = lower value;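 also: 0% = wells killed by 20 µM Hyamine and 100% = untreated DMSO cell wells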
[5] = growth suppression of PTEN-deleted HCT116, pilot screen, cell-based, HCT116 clonal line, CellTiter-Glo (AID 824;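 active = viability at or below 27.92% in each of two runs, the all-compound median minus 4 SD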;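 also: 0% = 20 µM Hyamine control and 100% = vehicle cell control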); settings: 60 h, at 10 µM, stronger effect = lower value
[6] = inhibitors of the yeast RAM network, pilot screen, dse1pr::URA3 reporter, 5-FOA selection (AID 869;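 active = inhibition over a set limit, the all-compound mean plus 3 SD, in both replicate runs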;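 also: 0% = DMSO wells with no growth and 100% = 10 µM 1-NA-PP1 with full growth; RAM network block rescues cells from 5-FOA so hits raise OD615 growth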); settings: S. cerevisiae dse1pr::URA3 5-FOA growth, OD615, 2 d; at 10 µM; stronger effect = higher value; strain carries analog-sensitive mutant Cbk1 kinase
[7] = RAM signaling pathway blockade in yeast – S. cerevisiae, Pdr1DBD-CYC8 efflux-inhibited sensitized strain, primary screen (AID 1298;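 active = RAM network inhibition above 8.4% in each of two replicates, 3 SD over the compound average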;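 also: 0% = DMSO untreated cells without growth and 100% = 10 µM 1-NA-PP1 full growth; higher means more yeast growth rescued from 5-FOA killing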); settings: S. cerevisiae cbk1-as DSE1-URA3 strain, 5-FOA growth OD615, 2 d; at 50 µM; stronger effect = higher value

CCOc1ccc(C2CC(=O)NC(SCC(=O)OC)=C2C#N)cc1 (stereo not given)
inactive: growth inhibition [1] 3.64% | growth inhibition [2] 6.22% | viability increase [3] 2.65% | viability [4] 102% | viability [5] 105% | inhibition [6] 1.87% | RAM network inhibition [7] 1.2%

CCOCCOC(=O)C1=C(C)N(C)C(=O)NC1c1ccccc1Cl (stereo not given)
inactive: growth inhibition [1] 1.35% | growth inhibition [2] -7.18% | viability increase [3] -1.78% | viability [4] 101% | viability [5] 99.8% | inhibition [6] 0.375% | RAM network inhibition [7] 0.57%

COc1cccc2c(=O)n(CC(=O)NC3CCCC3)ccc12
inactive: growth inhibition [1] -19.3% | growth inhibition [2] -5.62% | viability increase [3] -1.22% | viability [4] 99.1% | viability [5] 94% | inhibition [6] -0.215% | RAM network inhibition [7] 3.83%

CN(C)Cc1cc(C(C)(C)C)c(O)c(C(C)(C)C)c1
inactive: growth inhibition [1] -3.78% | growth inhibition [2] -4.33% | viability increase [3] -2.61% | viability [4] 97.2% | viability [5] 101% | inhibition [6] 0.92% | RAM network inhibition [7] 5.72%

CCOC(=O)c1ccc(N2C(=O)C3ON(c4ccccc4)C(c4ccco4)C3C2=O)cc1 (stereo not given)
inactive: growth inhibition [1] -17.9% | growth inhibition [2] 5.19% | viability increase [3] -4.17% | viability [4] 102% | viability [5] 93.4% | inhibition [6] 1.73% | RAM network inhibition [7] 4.07%

O=c1[nH]c(NC2CCCCC2)nnc1Cc1ccccc1
inactive: growth inhibition [1] -10% | growth inhibition [2] -5.11% | viability increase [3] 0.04% | viability [4] 102% | viability [5] 97.6% | inhibition [6] 2.53% | RAM network inhibition [7] 1.52%

COc1ccc(NC(=O)Cc2nc3ccccc3[nH]2)cc1
inactive: growth inhibition [1] 0.43% | growth inhibition [2] 6.96% | viability increase [3] -1.06% | viability [4] 58.9% | viability [5] 92.5% | inhibition [6] 0.695% | RAM network inhibition [7] -1.49%

O=C(NCCc1ccc(Cl)cc1)c1nnc(Cc2ccc(Cl)cc2)o1
inactive: growth inhibition [1] -3.81% | growth inhibition [2] 3.52% | viability increase [3] 0.2% | viability [4] 103% | viability [5] 103% | inhibition [6] 2.82% | RAM network inhibition [7] 7.52%

Cc1onc(-c2ccccc2Cl)c1C(=O)Nc1c(C)n(C)n(-c2ccccc2)c1=O
inactive: growth inhibition [1] -7.2% | growth inhibition [2] 3.75% | viability increase [3] 0.84% | viability [4] 104% | viability [5] 103% | inhibition [6] 0.355% | RAM network inhibition [7] 3.34%

COc1ccc(CNC(=O)c2cnn3c(C(F)F)cc(C)nc23)cc1OC
inactive: growth inhibition [1] -6.09% | growth inhibition [2] 9.23% | viability increase [3] 0.02% | viability [4] 92.3% | viability [5] 86.2% | inhibition [6] 1.99% | RAM network inhibition [7] 2.31%

Cc1ccc(C(=O)c2ccccc2C(=O)O)c(O)c1
inactive: growth inhibition [1] -15.6% | growth inhibition [2] -4.92% | viability increase [3] 0.69% | viability [4] 94.8% | viability [5] 106% | inhibition [6] 0.835% | RAM network inhibition [7] 5.69%

O=C(CSc1ncnc2nc[nH]c12)N1CCOCC1
inactive: growth inhibition [1] -15.7% | growth inhibition [2] -14.4% | viability increase [3] -0.96% | viability [4] 86% | viability [5] 102% | inhibition [6] -0.435% | RAM network inhibition [7] 2.34%

COc1ccc(NC(=O)CN(c2cc(C)cc(C)c2)S(=O)(=O)c2c(C)noc2C)cc1
inactive: growth inhibition [1] -19.1% | growth inhibition [2] -14.2% | viability increase [3] -2.45% | viability [4] 95.2% | viability [5] 101% | inhibition [6] 0.19% | RAM network inhibition [7] 2.39%

O=C(Cn1cc2c(n1)CCCCC2)N1CCCCC1
inactive: growth inhibition [1] -4.8% | growth inhibition [2] -5.9% | viability increase [3] -0.82% | viability [4] 98.5% | viability [5] 92.4% | inhibition [6] 1.23% | RAM network inhibition [7] -2.24%

Cc1nc2ccccn2c1C(=O)NC1CCCCC1
inactive: growth inhibition [1] 4.45% | growth inhibition [2] 1.56% | viability increase [3] -1.3% | viability [4] 101% | viability [5] 103% | inhibition [6] 1.17% | RAM network inhibition [7] -0.77%

NC(=O)CSc1oc(-c2ccc(F)cc2)nc1S(=O)(=O)c1ccccc1
inactive: growth inhibition [1] -6.54% | growth inhibition [2] -10.7% | viability increase [3] -4.42% | viability [4] 92.7% | viability [5] 87.8% | inhibition [6] 0.73% | RAM network inhibition [7] 1.45%

CCC(=O)N/C(=N/c1nc(C)cc(C)n1)Nc1cccc(OC)c1
inactive: growth inhibition [1] -5.62% | growth inhibition [2] -19.7% | viability increase [3] -4.53% | viability [4] 41.1% | viability [5] 36.4% | inhibition [6] 2.23% | RAM network inhibition [7] 3.66%

Nc1nonc1C(=O)NCCc1ccccc1
inactive: growth inhibition [1] -6.66% | growth inhibition [2] 6.3% | viability increase [3] -0.05% | viability [4] 116% | viability [5] 99.6% | inhibition [6] 0.71% | RAM network inhibition [7] -0.76%

O=C(COC(=O)c1ccccc1Oc1ccccc1)NCc1ccco1
inactive: growth inhibition [1] -7.67% | growth inhibition [2] -3.48% | viability increase [3] -6.02% | viability [4] 61.6% | viability [5] 67.1% | inhibition [6] 2.41% | RAM network inhibition [7] 2.24%

CCNC(=O)Cc1ccc(NS(=O)(=O)c2ccc(F)cc2)cc1
inactive: growth inhibition [1] -7.1% | growth inhibition [2] 13.8% | viability increase [3] -2.21% | viability [4] 100% | viability [5] 94.6% | inhibition [6] 0.34% | RAM network inhibition [7] 2.36%

COc1cccc2c1N1C(=O)c3c(C(=O)O)cccc3C1CC2(C)C (stereo not given)
inactive: growth inhibition [1] -15.2% | growth inhibition [2] -18.1% | viability increase [3] -2.18% | viability [4] 108% | viability [5] 98.9% | inhibition [6] 4.54% | RAM network inhibition [7] 2.74%

Cc1occc1C(=O)NCc1ccc2c(c1)OCO2
inactive: growth inhibition [1] -7.06% | growth inhibition [2] 3.86% | viability increase [3] 0.84% | viability [4] 101% | viability [5] 99.2% | inhibition [6] 1.78% | RAM network inhibition [7] 1.93%

Cc1ccc(C2CC(c3ccccc3)n3ncnc3N2)cc1 (stereo not given)
inactive: growth inhibition [1] 1.32% | growth inhibition [2] 6.08% | viability increase [3] 1.68% | viability [4] 99.9% | viability [5] 98.8% | inhibition [6] 0.06% | RAM network inhibition [7] 1.8%

CC(=O)c1cccc(NC(=O)N2CCCC2C(=O)NCc2ccccc2)c1 (stereo not given)
inactive: growth inhibition [1] -6.55% | growth inhibition [2] -11.5% | viability increase [3] -1.13% | viability [4] 104% | viability [5] 100% | inhibition [6] 0.87% | RAM network inhibition [7] 1.46%

CCCN(CCC)C(=O)COc1cc(=O)n(CC)c2ccccc12
inactive: growth inhibition [1] -17.4% | growth inhibition [2] -2.75% | viability increase [3] -1.75% | viability [4] 99.8% | viability [5] 89.3% | inhibition [6] 0.52% | RAM network inhibition [7] 0.9%

CCC(=O)N1C(C(=O)O)CSC1c1ccc(OC)cc1 (stereo not given)
inactive: growth inhibition [1] -0.64% | growth inhibition [2] 6.29% | viability increase [3] -0.61% | viability [4] 98.1% | viability [5] 93.5% | inhibition [6] 1.16% | RAM network inhibition [7] 2.87%

CCOC(=O)CC1C(=O)NCCN1Cc1cccc(C(F)(F)F)c1 (stereo not given)
inactive: growth inhibition [1] -4.03% | growth inhibition [2] -3.95% | viability increase [3] -1.61% | viability [4] 97.4% | viability [5] 86% | inhibition [6] 1.66% | RAM network inhibition [7] -0.14%

CCOC(=O)c1c(N)sc2c(O)c(Br)ccc12
inactive: growth inhibition [1] -26.9% | growth inhibition [2] -1.8% | viability increase [3] -0.49% | viability [4] 104% | viability [5] 107% | inhibition [6] 1.01% | RAM network inhibition [7] 5.24%

CCCc1ccc(Oc2cn[nH]c2-c2ccc(O)cc2O)cc1
inactive: growth inhibition [1] -16.3% | growth inhibition [2] -10.3% | viability increase [3] -3.5% | viability [4] 82.4% | viability [5] 78.7% | inhibition [6] 0.7% | RAM network inhibition [7] 2.88%

CCOc1ccc(N(CC(=O)N2CC=C(c3ccccc3)CC2)S(=O)(=O)c2c(C)noc2C)cc1
inactive: growth inhibition [1] -3.46% | growth inhibition [2] -23.9% | viability increase [3] -3.95% | viability [4] 71.1% | viability [5] 64.9% | inhibition [6] 1.11% | RAM network inhibition [7] 0.32%

COc1ccc(OC)c(C2CC(=O)N3CN(c4ccccc4F)CSC3=C2C#N)c1 (stereo not given)
inactive: growth inhibition [1] 8.3% | growth inhibition [2] 14.5% | viability increase [3] -1.77% | viability [4] 98.3% | viability [5] 101% | inhibition [6] 1.03% | RAM network inhibition [7] 8.39%

Cn1c(NCCO)nc2c(c1=O)C1(CCCCC1)Cc1ccccc1-2
inactive: growth inhibition [1] -13.2% | growth inhibition [2] -9.4% | viability increase [3] -2.31% | viability [4] 84% | viability [5] 76% | inhibition [6] 2.31% | RAM network inhibition [7] 5%

COc1cc(OC)c(C2N(c3ccc(Cl)cc3)C(=O)C3CCCN32)cc1OC (stereo not given)
inactive: growth inhibition [1] -2.8% | growth inhibition [2] -2.08% | viability increase [3] -2.63% | viability [4] 105% | viability [5] 96.7% | inhibition [6] 2.59% | RAM network inhibition [7] 3.82%

O=C(Cn1nc(Cc2cccnc2)c2ccccc2c1=O)N1CCN(c2ccccn2)CC1
inactive: growth inhibition [1] 4.64% | growth inhibition [2] 2.73% | viability increase [3] 0.48% | viability [4] 94.8% | viability [5] 100% | inhibition [6] 0.985% | RAM network inhibition [7] -0.56%

CSc1oc(-c2ccc(F)cc2)nc1S(=O)(=O)c1ccccc1
inactive: growth inhibition [1] -2.16% | growth inhibition [2] 0.385% | viability increase [3] -1.13% | viability [4] 97.2% | viability [5] 93.7% | inhibition [6] 0.585% | RAM network inhibition [7] 4.67%
